# Screening data from PubChem.
# WT yeast gro inh – growth inhibition of WT yeast, mitochondrial fusion screen. mitochondrial fusion phenotypic screen, WT strain. inhibition, % at 10 µM. hit rate 2.1% among 190,000; in the data active means inhibition above about 58%; tested in S. cerevisiae
# Diaph act CS – counter-screen for diaphorase-based assays: diaphorase activators and chemical reducers; hit rate 0.005% among 190,000; Diaphorase/resazurin coupled assay, resorufin fluorescence, 16 min; stronger effect = higher value; 1 = vehicle wells, 0 = NADH-free wells; activation factor at 20 µM; AID 1229;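 active means diaphorase activity raised at least twofold by the compound at 20 µM; inactive means activation factor below 2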
#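 Test system: Clostridium kluyveri diaphorase, purified enzyme; input: enzyme 0.07 U/mL final; buffer or medium: 50 mM HEPES pH 7.4 with 4.542 mM MgCl2, 0.005% Tween 20; also added: 0.114 mM NADH and 0.1 mM resazurin, final amounts; schedule: 16 min enzyme reaction, ambient temperature; technique: fluorescence of resorufin, 544 nm excitation, 590 nm emission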
# PMI activator – increases human mannose-6-phosphate isomerase activity; P34949; activation factor at 20 µM; purified human PMI, coupled resazurin fluorescence, 20 min; stronger effect = higher value; 1 = vehicle control, 0 substrate-free wells; hit rate 0.005% among 190,000;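 active means activation factor of 2 or more at 20 µM, relative to plate controls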
# Target sequence (P34949 whole entry, looked up): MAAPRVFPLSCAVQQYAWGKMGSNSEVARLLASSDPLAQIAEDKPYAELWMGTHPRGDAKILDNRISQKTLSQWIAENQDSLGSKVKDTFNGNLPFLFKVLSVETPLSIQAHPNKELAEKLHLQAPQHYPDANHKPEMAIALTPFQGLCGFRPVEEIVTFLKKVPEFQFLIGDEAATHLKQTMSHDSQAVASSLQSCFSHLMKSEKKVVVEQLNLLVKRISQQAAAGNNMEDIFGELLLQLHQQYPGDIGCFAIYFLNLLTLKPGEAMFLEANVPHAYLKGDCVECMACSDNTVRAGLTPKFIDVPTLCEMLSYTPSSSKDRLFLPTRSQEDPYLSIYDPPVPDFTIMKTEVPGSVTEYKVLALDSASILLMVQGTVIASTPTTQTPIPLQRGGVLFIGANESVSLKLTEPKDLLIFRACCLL
# PMI act hi M6P – PMI (human) activation, high substrate | P34949 | coupled PMI enzyme assay, resazurin fluorescence, 20 min; stronger effect = higher value; 1 = untreated enzyme, 0 = substrate-free blank | activation factor at 20 µM | hit rate 0.34% among 190,000 | AID 1216;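 active means activation factor of 2 or more at 20 µM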
#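 Test system: human PMI in coupled enzyme assay; Input: PMI at 15 ng/mL final; Medium: HEPES buffer, pH 7.4; Schedule: 20 min incubation at room temperature; Technique: resorufin fluorescence at Ex 544/Em 590 nm; Compound: 20 µM single dose; Probe or stimulus: Near-saturating mannose-6-phosphate, 1.0 mM.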
# Lmaj promast – Leishmania major promastigote growth inhibition; Leishmania major promastigotes, resazurin fluorescence viability; inhibition, % at 10 µM; hit rate 9% among 200,000; AID 1063; in the data active means inhibition above about 50%;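 further: promastigotes grown with compound for 44 hours at 28 °C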
# Numbers stand for hits; 0 = inactive; - = not tested or not shown. Most compounds without a hit are left out; they make up all but 10% or so of the library.
SMILES,WT yeast gro inh,Diaph act CS,PMI activator,PMI act hi M6P,Lmaj promast
CCNC(=S)Nc1ccc(Cl)c(C(F)(F)F)c1,0,0,0,0,76
C/C(=N\Nc1nc2ccccc2[nH]1)c1ccc2c(c1)OCO2,0,0,0,0,100.5
C[N+](C)(C)CCOP(=O)(O)OP(=O)([O-])OC[C@H]1O[C@@H](n2ccc(N)nc2=O)[C@H](O)[C@@H]1O,0,0,0,0,0
CCOC(=O)C/C(C)=N/NC(=O)c1cccs1,0,0,0,0,0
COc1cccc(NC(=S)N(Cc2cccc(Br)c2)CC2CCC(C(=O)O)CC2)c1 (centres undefined),0,0,0,0,0
O=c1c2sccc2nc(SCc2ccc([N+](=O)[O-])cc2)n1Cc1ccccn1,0,0,0,0,63
c1ccc2c(c1)ncn2CCOCCOCCn1cnc2ccccc21,0,0,0,0,0
Cc1ccc(N=c2c([N+](=O)[O-])nn(-c3ccccc3)n2O)c(C)c1,0,0,0,0,56
Cc1ccc(Cn2c([N+](=O)[O-])cnc2C)cc1,0,0,0,0,0
COc1ccc(S(=O)CC(=O)Nc2ccc(Cl)cc2Cl)cc1 (centres undefined),0,0,0,0,0
Cc1nn(Cc2ccc(C(=O)Nc3ccccc3C(F)(F)F)o2)c(C)c1Br,0,0,0,0,0
COC(=O)c1cn(-c2ccc(Cl)cc2)c(=O)c2ccccc12,0,0,0,0,58
CCN(CC(=O)N1CCc2ccccc2C1)S(=O)(=O)c1ccc2ccccc2c1,0,0,0,0,0
COc1ccc2c(c1)C=C(C(=O)NCc1ccc(Cl)cc1)CO2,68,0,0,0,0
CN(CC(=O)Nc1cccc2ccccc12)C(=O)/C=C/c1cccs1,0,0,0,0,0
COc1cc(CNCCNC(=O)c2nonc2N)ccc1OCc1ccc(Cl)cc1,0,0,0,0,98
COc1ccc(/C=C/C(=O)NC(=S)Nc2cc3oc4ccccc4c3cc2OC)cc1,0,0,0,0,50
COc1ccc2nc(NC(=O)Cc3cccs3)sc2c1,0,0,0,0,59
Cc1ccc(NC(=O)CN2c3cccc4cccc(c34)S2(=O)=O)cc1S(=O)(=O)N1CCOCC1,0,0,0,0,96.3
CCNC(=S)N/N=C/c1cccs1,0,0,0,0,99.6
S=C(NCCc1ccccc1)N/N=C/C1CCCCC1,72.0,0,0,0,0
Cc1ccc(NC(=S)N2CCn3cccc3C2c2cccnc2)cc1 (centres undefined),0,0,0,0,80.5
CC(=O)C(/C=N/c1cc(-c2ccc(C)cc2)nn1-c1ccccc1)=C(\C)O,0,0,0,0,63.5
CCCCOC(=O)C1=C(C)Nc2ncnn2C1c1ccc(OC)c(OC)c1OC (centres undefined),0,0,0,0,0
c1cncc(-c2nc(NCc3ccco3)c3ccccc3n2)c1,0,0,0,0,77
SMILES,WT yeast gro inh,Diaph act CS,PMI activator,PMI act hi M6P,Lmaj promast
COC(=O)c1cc2sccc2n1Cc1nc(-c2ccc(OC)cc2)oc1C,0,0,0,0,100
OCCn1c(-c2ccc(F)cc2)csc1=Nc1ccccc1,0,0,0,0,0
COc1ccc(-c2cc(-c3n[nH]c(=S)n3-c3ccccc3Cl)[nH]n2)cc1,0,0,0,0,0
O=S(=O)(c1ccc(-c2csc(=Nc3ccccc3)n2CCCN2CCOCC2)cc1)N1CCOCC1,0,0,0,0,94
CN1/C(=C\C=O)C(C)(C)c2ccccc21,0,0,0,0,0
O=C(O)CSc1nnc(Cc2ccccc2)n1-c1ccccc1,0,0,0,0,0
CN(c1ccccc1)S(=O)(=O)c1cccc(C(=O)NNC(=O)c2ccccc2)c1,0,0,0,0,0
O=[N+]([O-])c1cccc(-c2nc(-c3cccs3)c(-c3cccs3)[nH]2)c1,0,0,0,0,0
CCOC(=O)Cn1c(=O)oc2cc(S(=O)(=O)N3CCN(C(=O)c4ccco4)CC3)ccc21,0,0,0,0,0
CC1=C(C(=O)Nc2ccc(C)cn2)C(c2cnn(C)c2)C2=C(CCCC2=O)N1 (centres undefined),0,0,0,0,0
CC(=O)N1CCCN(Cc2cn(-c3ccc(C)cc3)nc2-c2cccc(C)c2)CC1,0,0,0,0,0
O=C(CN(Cc1ccco1)S(=O)(=O)c1ccccc1)N/N=C/c1ccccc1C(=O)O,0,0,0,0,0
